Screens: PubChem BioAssay, The Scripps Research Institute Molecular Screening Center
VIM-2 inh = blocks Pseudomonas aeruginosa VIM-2 metallo-beta-lactamase; purified VIM-2, nitrocefin hydrolysis, epi-absorbance fluorescence; inhibition, % at 5.6 µM; actives 0.89% (n = 290,000);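 active = inhibition above the mean of all tested compounds plus 3 SD, cutoff set per screening run, cut at about 7.5% in these data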;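 also: red hydrolysis product quenches plate fluorescence so inhibitors raise well fluorescence; 0% = enzyme with DMSO and 100% = DMSO without enzyme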
CTSL1 counter-1 = cathepsin L1 inhibition, PFM18AAP counter-screen. recombinant F. hepatica cathepsin L1, Z-Leu-Arg-MCA fluorescence. inhibition, % at 5.96 µM. actives 0.49% (n = 300,000). AID 1906;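 active = inhibition above the mean of all tested compounds plus 3 SD, set per screening campaign, cut at about 17% in these data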;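 also: 0% = plate median of test compound wells and 100% = 1 µM Z-Phe-Ala-diazomethylketone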
PfM18AAP inh-1 = PfM18AAP enzyme inhibition; actives 1.2% (n = 290,000); AID 1822; inhibition, % at 7.35 µM; recombinant PfM18AAP, H-Glu-NHMec fluorogenic cleavage;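 active = inhibition above the campaign mean inhibition over all tested compounds plus 3 SD, cut at about 28% in these data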;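 also: 0% = plate median of test compound wells and 100% = 2 mM ZnCl2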
IMP-1 inhibitor = inhibitors of Pseudomonas aeruginosa IMP-1 metallo-beta-lactamase | purified IMP-1, nitrocefin hydrolysis, epi-absorbance fluorescence | inhibition, % at 5.6 µM | actives 0.45% (n = 290,000) | AID 1556;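 active = inhibition above the mean plus 3 SD of all compounds in the same screening run, cut at about 4.5% in these data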;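 also: 0% = IMP-1 with DMSO and 100% = DMSO wells lacking enzyme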
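System: Purified IMP-1 | Read-out basis: Percent enzyme inhibition | Controls: IMP-1 with DMSO as 0%, enzyme-free DMSO as 100% | Replicates: One well per compound | Doses: 5.6 µM nominal single concentration | Detection: Epi-absorbance fluorescence, 480 nm excitation, 530 nm emission | Incubation: 25 °C, 15 min preincubation, 25 min reaction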
PfM18AAP inh-2 = PfM18AAP inhibition, confirmation. shares compounds with PfM18AAP inh-1. AID 2170. actives 28% (n = 2,400). recombinant PfM18AAP, H-Glu-NHMec fluorogenic cleavage. inhibition, % at 7.35 µM;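 active = mean inhibition over replicate wells above the hit cutoff set for the earlier primary screen, cut at about 29% in these data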;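 also: 0% = median of test compound wells and 100% = 2 mM ZnCl2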
CTSL1 counter-2 = counter-screen for PFM18AAP inhibitors: confirmation of human cathepsin L inhibitors | purified cathepsin L1, Z-Leu-Arg-MCA fluorescence | shares compounds with PfM18AAP inh-1 | 2,400 tested, under 10 active | inhibition, % at 5.96 µM;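 active = average inhibition across replicates above the hit cutoff set in the earlier primary screen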;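 also: 0% = median of test compound wells and 100% = Z-Phe-Ala-diazomethylketone 1 µM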
Target sequence (P07711 whole entry, looked up): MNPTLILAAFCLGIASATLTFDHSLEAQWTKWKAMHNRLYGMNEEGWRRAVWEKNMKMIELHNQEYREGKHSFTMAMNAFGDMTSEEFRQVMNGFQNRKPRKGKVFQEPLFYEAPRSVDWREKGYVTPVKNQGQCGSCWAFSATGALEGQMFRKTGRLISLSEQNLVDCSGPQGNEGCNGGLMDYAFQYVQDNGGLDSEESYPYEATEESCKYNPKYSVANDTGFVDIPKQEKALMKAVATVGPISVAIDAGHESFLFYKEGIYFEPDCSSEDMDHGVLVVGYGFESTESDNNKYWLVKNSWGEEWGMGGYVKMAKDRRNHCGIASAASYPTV
Active calls of the source: *; / = no result shown. In the library only some 2.7% were active in any assay of this set; here they are far more common.

SMILES	VIM-2 inh	CTSL1 counter-1	PfM18AAP inh-1	IMP-1 inhibitor	PfM18AAP inh-2	CTSL1 counter-2
O=C1CSC(=S)N1N=C1CCCCCC1	-2	1	39*	-1	1	-1
Cc1cc(C)c2cc(CN(Cc3ccco3)C(=O)NCc3ccccc3)c(=O)[nH]c2c1	-1	7	35*	-2	-19	-2
N#CC1(c2ccc(NC(=O)c3ccccc3)cc2)CCCC1	-2	2	-5	-2	/	/
COc1ccccc1N1CCN(Cc2cc3c(cc2[N+](=O)[O-])OCO3)CC1	-2	2	32*	-2	-25	4
COc1ccc(CCNC(=O)CSc2nc(=O)[nH]c3c2CCC3)cc1OC	/	-1	/	/	/	/
O=C(N/N=C/c1ccc(N2CCOCC2)s1)c1ccccc1Br	-6	0	41*	-4	-22	7
COc1cc(-c2ccccc2)nc(N)n1	0	-4	3	-1	/	/
Cc1c(C#N)c(O)n(C)c(=O)c1N=Nc1ccc(S(N)(=O)=O)cc1	10*	/	35*	-5	-40	5
O=C(CCCN1C(=O)/C(=C/c2cccc(Br)c2)SC1=S)NCCCN1CCOCC1	2	-3	4	-2	/	/
CCOCCc1nnc(NC(=O)Cc2c(F)cccc2Cl)s1	-3	-2	1	-4	/	/
CC1CCC2(CC1)NC(=S)N(c1ccccc1)N2 (configuration not stated)	-4	3	45*	-2	-24	2
CC(C)CC(C)N1CCC(n2nccc2NC(=O)CCc2ccccc2)CC1 (configuration not stated)	-1	3	-4	-1	/	/
CCOC(CNC(=O)c1cccn2c(=O)c3cc(Cl)ccc3nc12)OCC	-3	4	10	-2	/	/
O=C(CNc1ccc(Oc2ccccc2)cc1)N1CCOCC1	-2	11	42*	-3	-37	-3
O=c1c2ccccc2nc2n1CCC2	-2	0	46*	-3	17	-10
COc1cccc(OCC(=O)NNC(=O)c2ccc3ccccc3c2O)c1	-3	/	37*	-6	-17	-5
Cc1c(C(=O)c2no[n+]([O-])c2C(=O)c2cnn(C)c2C)cnn1C	-2	15	59*	-4	77*	5
O=C(CNc1ccccc1)c1ccc([N+](=O)[O-])cc1	0	3	19	-1	/	/
COc1ccc(OC)c(N(C)S(=O)(=O)c2cc3c(cc2C)NC(=O)CO3)c1	-2	-4	1	0	/	/
O=C(NCCn1cccn1)C1CCC(=O)N(CCc2ccccc2)C1 (configuration not stated)	0	3	3	-3	/	/
COc1cccc(N=Cc2c(O)c3ccccc3oc2=O)c1	1	-11	21	0	/	/
Cc1nc(N)sc1-c1csc(N(C)c2ccc(O)cc2)n1	-4	2	33*	-2	-25	0
O=S(=O)(Nc1ccccc1Cl)c1cc(NC(=S)NCCN2CCOCC2)ccc1Cl	-2	1	5	-1	/	/
Cc1cc(C)c(NC(=S)NCC2CCN(C(C)c3ccccc3)C2)c(C)c1 (configuration not stated)	-1	-14	53*	-1	3	-2
COc1ccc(OC)c(S(=O)(=O)Nc2ccc(O)c(Sc3ncn[nH]3)c2)c1	0	-5	64*	2	36*	0
SMILES	VIM-2 inh	CTSL1 counter-1	PfM18AAP inh-1	IMP-1 inhibitor	PfM18AAP inh-2	CTSL1 counter-2
Fc1ccc(COc2ccccc2C(=S)N2CCCC2)cc1	-5	-2	19	-1	/	/
CCOC(=O)c1nc(NNC(C)=O)sc1C	-3	1	37*	-3	-3	-2
Cc1ccc(NC(=O)C(CC(C)C)NC(N)=O)cc1 (configuration not stated)	-3	-2	-1	-3	/	/
CC1CCCN(CCCNC(=O)c2cc3c(s2)-c2ccccc2OC3)C1 (configuration not stated)	0	0	4	1	/	/
CC(=O)c1sc2nc(C)cc(C)c2c1N	3	-1	-9	-1	/	/
CC1(C)CC2(CC(c3ccc(F)cc3)c3ccc(O)cc3O2)NC(=S)N1 (configuration not stated)	-4	-4	12	-4	/	/
CCn1c(SCC(=O)c2ccc(O)c(O)c2)nnc1-c1ccc(C)cc1	2	-9	43*	-3	19	-9
N/C(=N\OC(=O)c1ccccc1)c1ccn[nH]1	-3	-2	2	-1	/	/
CCOC(=O)Cc1csc(NC(=O)NC2(C(F)(F)F)Oc3cc(Cl)c(Cl)cc3O2)n1	-4	-1	94*	-7	73*	-3
O=C(NC(Cc1ccc(F)cc1)C(=O)O)c1ccccc1 (configuration not stated)	-7	1	3	-1	/	/
COc1cc2c(cc1OC)C(c1cc3cccc(C)c3[nH]c1=O)N(C(=O)c1ccco1)CC2 (configuration not stated)	-4	-4	48*	-4	-36	-3
CCN(CC)c1ccc(/C=N/n2c(=S)[nH]nc(C)c2=O)cc1	-2	3	35*	-5	-38	2
O=C(CSC1=NCCN1)C1COc2ccccc2O1 (configuration not stated)	-3	-3	42*	-2	-37	0
CC(=O)Nc1ccc(Nc2nc(C(F)(F)F)nc3c2nnn3Cc2ccccc2Cl)cc1	0	3	1	-1	/	/
COc1ccccc1C(=O)NNC(=S)NC(=O)c1cccs1	-3	0	13	-4	/	/
S=C(NCc1ccc(Cl)cc1)Nc1ccc(Cl)cc1Cl	-2	-2	3	-4	/	/
Cc1ccc(NC(=O)C(=O)NNC(=O)c2cccs2)cc1	-2	-2	7	-4	/	/
COc1ccc(-c2nc(N/N=C(\C)c3ccc(O)cc3)c3ccccc3n2)cc1	-4	2	63*	-3	-62	3
Cc1ccc(S(=O)(=O)NCC2(c3ccccc3)CCOCC2)cc1	-2	2	-9	-2	/	/
CCOC(=O)C1=C(C)N=c2s/c(=C/c3cccc([N+](=O)[O-])c3O)c(=O)n2C1c1cc(OC)c(OC)c(OC)c1 (configuration not stated)	7	-3	6	-6	/	/
O=C(C1=NN[C@@H]2C(=O)N(Cc3ccccc3)C(=O)[C@H]12)c1ccc([N+](=O)[O-])cc1	-3	4	42*	-3	-3	8
CCc1ccc(NC(=O)NNC(=O)CCc2ccccc2)cc1	-7	-2	-1	-5	/	/
CCc1ccc(C2C(C(C)=O)=C(C(=O)OC)Nc3nnnn32)cc1 (configuration not stated)	0	2	7	-2	/	/
Nc1nncn1C(=O)CCc1ccccc1	2	-1	72*	0	49*	-3
CCCn1c(C(O)c2cc(OC)c(OC)c(OC)c2)nc2ccccc21 (configuration not stated)	0	0	-1	0	/	/
COc1ccc(CC(=O)NCc2n[nH]c(=S)n2-c2cccc(C)c2)cc1	7	-2	40*	0	-17	3
COc1ccc(CN(C)Cc2c(O)ccc3ccccc23)cc1	-2	1	47*	-3	-64	-2
CCn1c(-c2ccco2)n[nH]c1=S	4	1	-2	-1	/	/
Nc1ncnc(Sc2ncccn2)c1[N+](=O)[O-]	-3	/	34*	-4	-90	2
